Reference: ChEMBL document CHEMBL4052722, “Virtual screening, synthesis and biological evaluation of DNA intercalating antiviral agents” (Bioorg Med Chem Lett, 2017)
Calls of active or inactive are those of the source. No cut-off for these calls is given here.

Tested on: not listed separately
Experiment: Cytotoxicity against African green monkey CV1 cells assessed as reduction in cell viability preincubated for 4 hrs measured after 24 hrs by MTT assay relative to control
Type: cell-based, CV-1
Conditions: chlorocebus aethiops
How it was run: (§1)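 CV-1 cells were exposed to test samples at 0.1, 10 and 100 μM. Viability was read by MTT assay.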
For `CN(C)CCCNC(=O)Cn1c2ccccc2c2nc3ccccc3nc21`, the CC50 at 24 h was 100 to 500 µM.
Work on `c1ccc2nc3c(nc2c1)c1ccccc1n3CCNCCCN1CCOCC1` yielded a CC50 at 24 h of 50 to 81 µM.
Compound `CCN(CC)CCCNCCn1c2ccccc2c2nc3ccccc3nc21` has a CC50 at 24 h of 30 to 50 µM.
`COc1ccc2c(c1)c1nc3ccccc3nc1n2CCN1CCCCC1` showed a CC50 at 24 h of 100 to 170 µM.
With `CN(C)CCCNCCn1c2ccccc2c2nc3ccccc3nc21` the CC50 at 24 h was 50 to 92 µM.

Tested on: L929
Experiment: Induction of IFN-alpha activity in mouse L929 cells infected with Encephalomyocarditis virus at 10 uM preincubated with cells for overnight followed by viral infection by optical microscopic analysis
Type: functional, cell-based
Conditions: not given
In the case of `CN(C)CCCNC(=O)Cn1c2ccccc2c2nc3ccccc3nc21`, the Activity is reported as “inactive”.
With `c1ccc2nc3c(nc2c1)c1ccccc1n3CCNCCCN1CCOCC1` the Activity was “inactive”.
With `COc1ccc2c(c1)c1nc3ccccc3nc1n2CCN1CCCCC1` the Activity was “inactive”.
With `CN(C)CCCNCCn1c2ccccc2c2nc3ccccc3nc21` the Activity was “inactive”.

Tested on: not listed separately
Experiment: Selectivity index, ratio of CC50 for African green monkey CV1 cells to IC50 for Vaccinia virus LIVP harboring GFP infected in African green monkey CV1 cells
Type: toxicity
Conditions: read-out: Ratio CC50/IC50
With `CN(C)CCCNC(=O)Cn1c2ccccc2c2nc3ccccc3nc21` the selectivity ratio was 50.
Compound `c1ccc2nc3c(nc2c1)c1ccccc1n3CCNCCCN1CCOCC1` has a selectivity ratio of 4.
Work on `COc1ccc2c(c1)c1nc3ccccc3nc1n2CCN1CCCCC1` yielded a selectivity ratio of 34.
`CN(C)CCCNCCn1c2ccccc2c2nc3ccccc3nc21` showed a selectivity ratio of 4.

Tested on: not listed separately
Experiment: Cytotoxicity against African green monkey CV1 cells assessed as viable cells at 30 uM after 110 hrs by real-time cells analysis relative to control
Type: cell-based, CV-1
Conditions: chlorocebus aethiops, read-out: Activity
How it was run: (§2)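 CV-1 cell viability was monitored in real time on an xCelligence Real-Time Cell Analyzer. This ran in parallel with the plaque-forming assay, in which cells were pre-incubated with the compounds for 4 h before infection.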
Work on `c1ccc2nc3c(nc2c1)c1ccccc1n3CCNCCCN1CCOCC1` yielded a viability at 110 h, 30 µM of 75%.
With `CN(C)CCCNCCn1c2ccccc2c2nc3ccccc3nc21` the viability at 110 h, 30 µM was 75%.

Tested on: not listed separately
Experiment: Cytotoxicity against African green monkey CV1 cells assessed as viable cells at 50 uM after 110 hrs by real-time cell analysis relative to control
Type: cell-based, CV-1
Conditions: chlorocebus aethiops, read-out: Activity
How it was run: as §2
`CN(C)CCCNC(=O)Cn1c2ccccc2c2nc3ccccc3nc21` gave a viability at 110 h, 50 µM of 90%.
Compound `CCN(CC)CCCNCCn1c2ccccc2c2nc3ccccc3nc21` has a viability at 110 h, 50 µM of 17.2%.
Compound `COc1ccc2c(c1)c1nc3ccccc3nc1n2CCN1CCCCC1` has a viability at 110 h, 50 µM of 75.6%.

Tested on: not listed separately
Experiment: Cytotoxicity against African green monkey CV1 cells assessed as viable cells at 5 uM after 110 hrs by real-time cell analysis relative to control
Type: cell-based, CV-1
Conditions: chlorocebus aethiops, read-out: Activity
How it was run: as §2
`CCN(CC)CCCNCCn1c2ccccc2c2nc3ccccc3nc21` gave a viability at 110 h, 5 µM of 125%.

Species on record: Bos taurus
Experiment: Displacement of ethidium bromide from calf thymus DNA by fluorescence binding assay
Conditions: not given
With `CN(C)CCCNC(=O)Cn1c2ccccc2c2nc3ccccc3nc21` the log Ka was 5.2.
`c1ccc2nc3c(nc2c1)c1ccccc1n3CCNCCCN1CCOCC1` showed a log Ka of 6.72.
For `CCN(CC)CCCNCCn1c2ccccc2c2nc3ccccc3nc21`, the log Ka was 6.87.
Work on `CN(C)CCCNCCn1c2ccccc2c2nc3ccccc3nc21` yielded a log Ka of 6.76.

Tested on: not listed separately
Experiment: Cytotoxicity against African green monkey CV1 cells assessed as cell viability at 0.1 to 100 uM preincubated for 4 hrs measured after 24 hrs by MTT assay relative to control
Type: cell-based, CV-1
Conditions: chlorocebus aethiops, read-out: Activity
How it was run: as §1
For `CN(C)CCCNC(=O)Cn1c2ccccc2c2nc3ccccc3nc21`, the viability at 24 h, up to 100 µM was 84%.
In the case of `c1ccc2nc3c(nc2c1)c1ccccc1n3CCNCCCN1CCOCC1`, the viability at 24 h, up to 100 µM is reported as 79%.
`CCN(CC)CCCNCCn1c2ccccc2c2nc3ccccc3nc21` gave a viability at 24 h, up to 100 µM of 74%.
With `COc1ccc2c(c1)c1nc3ccccc3nc1n2CCN1CCCCC1` the viability at 24 h, up to 100 µM was 79%.
Compound `CN(C)CCCNCCn1c2ccccc2c2nc3ccccc3nc21` has a viability at 24 h, up to 100 µM of 88%.

Tested on: Vesicular stomatitis virus
Experiment: Antiviral activity against Vesicular stomatitis virus at 0.2 to 620 uM after 24 hrs post infection relative to control
Type: functional
Conditions: not given
Compound `CN(C)CCCNC(=O)Cn1c2ccccc2c2nc3ccccc3nc21` has an Activity of 50%.
Compound `c1ccc2nc3c(nc2c1)c1ccccc1n3CCNCCCN1CCOCC1` has an Activity of 52%.
With `CCN(CC)CCCNCCn1c2ccccc2c2nc3ccccc3nc21` the Activity was 53%.
`CN(C)CCCNCCn1c2ccccc2c2nc3ccccc3nc21` gave an Activity of 69%.

Tested on: not listed separately
Experiment: Cytotoxicity against African green monkey CV1 cells assessed as viable cells at 10 uM after 110 hrs by real-time cell analysis relative to control
Type: cell-based, CV-1
Conditions: chlorocebus aethiops, read-out: Activity
How it was run: as §2
`CN(C)CCCNC(=O)Cn1c2ccccc2c2nc3ccccc3nc21` gave a viability at 110 h, 10 µM of 131%.
`c1ccc2nc3c(nc2c1)c1ccccc1n3CCNCCCN1CCOCC1` showed a viability at 110 h, 10 µM of 110%.
With `CCN(CC)CCCNCCn1c2ccccc2c2nc3ccccc3nc21` the viability at 110 h, 10 µM was 125%.
`COc1ccc2c(c1)c1nc3ccccc3nc1n2CCN1CCCCC1` showed a viability at 110 h, 10 µM of 96.9%.
For `CN(C)CCCNCCn1c2ccccc2c2nc3ccccc3nc21`, the viability at 110 h, 10 µM was 110%.

Tested on: not listed separately
Experiment: Cytotoxicity against African green monkey CV1 cells assessed as viable cells at 1 uM after 110 hrs by real-time cell analysis relative to control
Type: cell-based, CV-1
Conditions: chlorocebus aethiops, read-out: Activity
How it was run: as §2
`CN(C)CCCNC(=O)Cn1c2ccccc2c2nc3ccccc3nc21` showed a viability at 110 h, 1 µM of 104%.
For `c1ccc2nc3c(nc2c1)c1ccccc1n3CCNCCCN1CCOCC1`, the viability at 110 h, 1 µM was 107%.
Compound `CCN(CC)CCCNCCn1c2ccccc2c2nc3ccccc3nc21` has a viability at 110 h, 1 µM of 97.1%.
In the case of `COc1ccc2c(c1)c1nc3ccccc3nc1n2CCN1CCCCC1`, the viability at 110 h, 1 µM is reported as 108%.
Work on `CN(C)CCCNCCn1c2ccccc2c2nc3ccccc3nc21` yielded a viability at 110 h, 1 µM of 114%.
